Measured values published in ChEMBL document CHEMBL1122083, “Isoxazolidine-3,5-diones as lens aldose reductase inhibitors” (J Med Chem, 1982).

Target: Aldo-keto reductase family 1 member B1 (Rattus norvegicus) (UniProt P07943)
Test: Inhibition of rat lens aldose reductase at 50 uM
In short: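 Enzyme partially purified from rat lenses. Each compound was tested at a single concentration of 50 μM, and percent inhibition was determined by the Hayman and Kinoshita method.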

inhibition | SMILES
6.5% | O=C1NOC(=O)C1c1ccccn1 (configuration not stated)
75% | COc1cccc(C2C(=O)NOC2=O)c1 (configuration not stated)
80% | O=C1NOC(=O)C1c1ccccc1C(F)(F)F (configuration not stated)
0% | COc1ccccc1C1C(=O)NOC1=O (configuration not stated)

Further lines, the compound ahead of its results:

SMILES | inhibition
O=C1NOC(=O)C1CCS(=O)(=O)c1ccccc1 (configuration not stated) | 32%
O=C1NOC(=O)C1c1cccnc1 (configuration not stated) | 37%
O=C(O)CN1C(=O)c2cccc3cccc(c23)C1=O | 87%
O=C1NOC(=O)C12Cc1cccc3cccc(c13)C2 | 5.1%
O=C1NOC(=O)C1CCOc1ccccc1 (configuration not stated) | 35%
O=C1NOC(=O)C1CC[S+]([O-])c1ccccc1 (configuration not stated) | 19%
CC(=O)Nc1ccc(C2(C)C(=O)NOC2=O)cc1 (configuration not stated) | 16%

Tested on: not listed separately
Test: pKa value for the compound was determined
Format: physicochemical

pKa | SMILES
7.85 | O=C1NC(=O)[C@@]2(CCOc3ccc(F)cc32)N1 [SORBINIL]
